Screens as filed in PubChem BioAssay.
Sampled rows, rich in hits. Any-hit rate of the full collection: about 2.3%.
Autophagy HCS – autophagy modulators in MEF cells, primary screen, imaging, high-content, MEF GFP-LC3; calls only at 10 µM (by protocol); actives 0.98% (n = 190,000); MEF GFP-LC3 puncta imaging; test concentration mostly 10 µM;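 active means percentage of spot-positive cells more than 3 SD above its plate mean, without a fluorescence outlier flag or 80% toxicity; inconclusive means no clear call, values can overlap the other calls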;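 further: spot-positive cell cutoff set from DMSO-treated cells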
SDO1 yeast rescue – growth rescue of sdo1-depleted yeast, primary screen, S. cerevisiae, bone marrow failure model; actives 0.21% (n = 140,000); AID 817, 2007; S. cerevisiae sdo1-depleted JHY4D growth rescue, OD600 30 h; active compounds read high; pdr5 snq2 efflux-pump mutant strain; z-score at 10 µM;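 active means z-score above 3 at both the 24 hr and the 30 hr optical density reads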;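 further: z-score against mean and SD of all compound wells on the same plate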
Insulin prom up – insulin promoter activators in MIN6 cells, imaging, high-content screening, mouse beta cells; MIN6 insulin promoter-GFP reporter; active compounds read high; z-score at 5 µM; actives 0.3% (n = 190,000); AID 1625, 2009;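 active means z-score above 3 at 5 µM with at least 500 cells counted in the well; inconclusive means wells under 500 cells, flagged as cytotoxic or low count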
ABCB1 inh – ABCB1 efflux pump inhibitors, primary screen, cell-based, multiplex, flow cytometry, ABCG2 counter-screen; inhibition, % at 6.6 µM; actives 0.067% (n = 190,000); CCRF-Adr cells, JC-1 efflux; ATP-dependent translocase ABCB1 (Homo sapiens), P08183; in the data active means inhibition above about 40%;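 further: 0% = vehicle and 100% = reference inhibitor; higher value means more JC-1 retained so stronger ABCB1 efflux block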
ROMK mod – ROMK potassium channel modulators, primary screen, cell-based, thallium flux, MLSMR library; actives 2% (n = 130,000); ATP-sensitive inward rectifier potassium channel 1 (Homo sapiens), P48048; Tet-inducible ROMK, thallium flux fluorescence; actives lie on both sides; B-score at 10 µM;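 active means signal ratio slope over the read window, or its plate-corrected B-score, at least 3 SD from the plate mean, either direction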;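 further: B-score of the F/F0 ratio slope over 7 to 12 s after thallium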
ABCG2 inh – ABCG2 efflux pump inhibitors, primary screen, multiplex with ABCB1, IgMXP3 cells, flow cytometry; Broad substrate specificity ATP-binding cassette transporter ABCG2 (Homo sapiens), Q9UNQ0; JC-1 efflux; inhibition, % at 6.6 µM; actives 0.1% (n = 190,000); AID 1325, 2008;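 active means inhibition above 80%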;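 further: 0% = DMSO and 100% = nicardipine control wells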
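Measure – % inhibition of efflux relative to nicardipine and DMSO · Test system – ABCG2 IgMXP3 and barcoded ABCB1 CCRF-Adr cell mix · Control set – nicardipine as high control, DMSO as low control · Compound – one concentration, 6.6 µM final · Signal – flow cytometry of retained JC-1 fluorescence · Timing – 10 min exposure at 25 °C with rotation, no wash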
* marks the source's active call; other numbers are inactive results; i = inactive; ? = inconclusive; / = no result shown; + = active, no number.

SMILES	Autophagy HCS	SDO1 yeast rescue	Insulin prom up	ABCB1 inh	ROMK mod	ABCG2 inh
O=[N+]([O-])c1ccccc1S(=O)(=O)N1CCN(Cc2ccsc2)CC1	i	/	-0.47	0	-1.1	1
Cc1ccc(C2CC2C(=O)NNC(=S)Nc2cccc(C)c2)cc1 (stereo not drawn)	i	-1.9	0.46	0	-2	0
CC(=O)C(Sc1ncnc2sc3c(c12)CCCC3)C(C)=O	i	/	-0.32	0	-1.3	2
COc1cccc(-c2nnc(Nc3nc4c(F)cccc4s3)o2)c1	i	0.79	1.2	-2	9.4*	-10
NC(=O)COC(=O)CN1C(=O)C2CCCCC2C1=O (stereo not drawn)	i	-0.12	-0.76	0	/	0
COc1ccccc1-c1nnc(Nc2nc3c(OC)cccc3s2)o1	i	1.5	/	-1	2.4*	-1
COc1ccc(N/C=C/c2nc(SC)nnc2C)cc1	+	/	0.26	3	-2.3	4
c1cnc2ncc3sccc3c2c1	i	1.2	0.88	0	-0.25	2
CCN1/C(=C/c2ccc3cc(C)ccc3[n+]2CC)Sc2cc(C)c(C)cc21	+	/	?	5	/	47
COc1ccc2cc3cc(C(=O)NCCN4CCN(Cc5ccccc5)CC4)oc3nc2c1	+	-2.6	-0.49	1	/	2
O=C(NC1CC1)c1cc2c(s1)-c1ccccc1OC2	i	-0.71	0.97	0	/	4
O=C(CSc1nc2ccccc2n1CCc1ccccc1)c1ccc(O)c(O)c1	i	/	1.3	-1	1.4	2
O=C(N/N=C\c1ccc(-c2ccc([N+](=O)[O-])cc2)o1)c1ccc2c(c1)OCO2	+	-0.07	0.48	0	/	-1
COc1cc2c(cc1OC)CN(CC(=O)Nc1cccc(C)c1)CC2	i	-0.63	-0.36	2	/	15
Cc1cccc(N/N=C(\C=N\N)C(=O)c2ccc(Br)cc2)c1	i	/	-0.25	0	0.11	4
O=c1c2ccc([N+](=O)[O-])c3cccc(c32)c2nc3ccccc3n12	+	-1.4	0.31	1	/	3
COc1ccc(C2CCCN2C(=O)Nc2ccc(Cl)cc2)cc1OC (stereo not drawn)	+	-1.3	-0.62	1	/	7
Cc1cc(C)c[n+](-c2nc3ccccc3nc2[N-]S(=O)(=O)c2ccc(Br)s2)c1	+	1.1	0.12	2	/	4
CCOc1ccc2[nH]c3c(N4CCN(c5ccccn5)CC4)ncnc3c2c1	+	-0.97	/	1	/	6
CCN1C(=O)C(O)(C2COC(C)(C)CC2=O)c2cc(Br)ccc21 (stereo not drawn)	+	-0.28	/	0	/	5
CC(C)C(c1nnnn1C1CCCC1)N1CCOCC1 (stereo not drawn)	i	0.38	3*	0	/	0
COc1ccc(C(=O)N(Cc2ccco2)C(C(=O)NC2CCCC2)c2ccc(O)cc2)cc1OC (stereo not drawn)	i	-0.01	1.1	0	/	2
CCN(CC)CC(C)OC(=O)c1ccccc1Cl (stereo not drawn)	+	/	-0.09	0	0.21	-1
CCN1CCN(c2ncc(C(=O)Nc3cc(Cl)ccc3OC)c3ccccc23)CC1	+	-0.9	-0.08	2	/	7
CCN1CCN(c2ncnc3c2c(-c2ccccc2)cn3-c2ccc(F)cc2)CC1	+	/	/	2	-0.11	-2
SMILES	Autophagy HCS	SDO1 yeast rescue	Insulin prom up	ABCB1 inh	ROMK mod	ABCG2 inh
COc1ccc(-c2cc(C(F)F)n3ncc(C(=O)Nc4ccc(C(=O)N5CCOCC5)cc4)c3n2)cc1	+	/	-0.87	4	0.091	3
O=S(=O)(C/C(=C/CO)S(=O)(=O)c1ccccc1)c1ccccc1	i	1	0.55	0	-8.2*	2
C[n+]1cccc(C(=O)NNC(=O)C23CC4CC(CC(C4)C2)C3)c1	i	/	0.39	0	/	1
COCCn1c(-c2ccc(Cl)cc2Cl)nc2c(c(=O)c3ccccc3n2C)c1=O	+	-0.76	-0.36	3	-0.0092	6
Cc1ccc(C(C#N)c2ccc3c(C(F)(F)F)cc(C(F)(F)F)nc3n2)cc1 (stereo not drawn)	+	-0.66	0.87	0	/	4
Cc1ccc(C(=O)c2oc3ccccc3c2NC(=O)c2cc(-c3ccccc3O)n[nH]2)cc1	+	0.48	0.08	-1	0.2	-5
CS(=O)(=O)c1ccc2nc(NC(=O)c3cc(-c4ccccc4)nn3-c3ccccc3)sc2c1	i	0.35	-1.1	0	1	-3
CN1CCc2nc(SCc3ccc(Cl)cc3)c(C#N)c(-c3cccs3)c2C1	i	/	/	/	-3.4*	/
COC(=O)c1ccc(-c2ncc[nH]2)cc1	i	/	-1	0	-0.4	1
CCN(CC)c1ccc2cc(-c3nc(-c4ccc(OC)cc4)cs3)c(=O)oc2c1	/	0.16	/	+	/	+
CCOC(=O)N1CCc2c(sc(NC(=O)CN3CCOCC3)c2C(=O)Nc2ccccc2)C1	+	/	0.04	5	1	10
CN(C)CCCN=Cc1c(O)n(Cc2ccc3c(c2)OCO3)c(=O)c2ccccc12	+	/	-0.58	3	0.32	15
CCOc1ccc(OCCn2ccnc2)cc1	i	1.4	1.1	0	0.59	-1
CN1C(C(=O)NCc2ccc(OC(F)(F)F)cc2)CC2Cn3c(nc4cc5ccccc5cc43)C21 (stereo not drawn)	/	/	-0.59	/	/	/
COc1ccc(C)cc1NC(=O)CC(NC(C)=O)c1ccccc1 (stereo not drawn)	i	/	4.5*	0	0.17	1
CCc1ccc(NC(=O)Cn2c3[n+](c4c(F)c(F)ccc42)CCCCC3)cc1	i	/	0.43	0	-0.37	0
N#Cc1c(NC(=S)NC(=O)c2ccccc2)sc2c1CCN(CCc1ccccc1)C2	+	-0.97	/	0	-0.045	-1
CCC(Sc1nc2cc3c(cc2c(=O)n1Cc1ccco1)OCO3)C(=O)NCCOC (stereo not drawn)	i	0.43	0.29	1	/	3
Cc1cc(=O)[nH]c(SCc2cccc(Br)c2)n1	i	-1.1	0.78	0	-0.39	2
COc1cccc(OC)c1CN1CCCC(C(=O)c2ccccc2SC)C1 (stereo not drawn)	i	/	/	0	-2.4	0
CCN1C(=O)N(C)[C@@H](c2ccccc2)C(C(=O)OC)=C1C	/	/	-0.33	/	/	/
CCOC(=O)c1ccccc1NC(=O)N[C@@H](C)C(=O)OC	i	-0.34	/	1	2.3*	3
Cc1cc(C(=O)CSc2nnnn2-c2ccc(O)cc2)c(C)n1C	i	/	/	0	-0.25	3
